Experimental data taken from ChEMBL document CHEMBL4609978, “Synthesis and evaluation of 2'-dihalo ribonucleotide prodrugs with activity against hepatitis C virus” (Bioorg Med Chem, 2020).

Columns and labels:
Hepatitis C virus [1] = assay: Antiviral activity against HCV genotype 1a H77 infected in human HuH7 replicon cells assessed as inhibition of viral replication after 3 days by luciferase reporter gene assay; format: functional, organism-based, Hepacivirus hominis; conditions: subtype 1a H77, Huh-7, 72 h
Outline: (§1)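 Stable subgenomic replicon cell lines (genotype 1a-H77 or 1b-Con1) carrying a luciferase reporter; compounds added in DMEM with 5% FBS, cells incubated 3 days with or without compound, then lysed and luciferase activity read; EC50 from nonlinear regression fit to 4-parameter logistic equation.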

Hepatitis C virus [2] = assay: Antiviral activity against HCV genotype 1b Con1 infected in human HuH7 replicon cells assessed as inhibition of viral replication after 3 days by luciferase reporter gene assay; format: functional, organism-based, Hepacivirus hominis; conditions: subtype 1b Con1, Huh-7, 72 h; outline: as §1
[3] = Cytotoxicity against human HuH7 cells assessed as reduction in cell viability; format: cell-based, Huh-7; conditions: read-out: TD50 (the source's name)
Hepatitis C virus [4] = assay: Antiviral activity against HCV genotype 1b Con1 expressing wild type NS5B infected in human HuH7 replicon cells assessed as inhibition of viral replication after 4 days by luciferase reporter gene based assay; format: functional, organism-based, Hepacivirus hominis; conditions: subtype 1b Con1, Huh-7, 96 h
Hepatitis C virus [5] = assay: Antiviral activity against HCV genotype 1b Con1 expressing NS5B S282T mutant infected in human HuH7 replicon cells assessed as inhibition of viral replication after 4 days by luciferase reporter gene based assay; format: functional, organism-based, Hepacivirus hominis; conditions: subtype 1b Con1, Huh-7, 96 h
Hepatitis C virus [6] = assay: Antiviral activity against HCV genotype 2a expressing wild type NS5B infected in human HuH7 replicon cells assessed as inhibition of viral replication after 4 days by luciferase reporter gene based assay; format: functional, organism-based, Hepacivirus hominis; conditions: subtype 2a, Huh-7, 96 h
Hepatitis C virus [7] = assay: Antiviral activity against HCV genotype 2a expressing NS5B S282T mutant infected in human HuH7 replicon cells assessed as inhibition of viral replication after 4 days by luciferase reporter gene based assay; format: functional, organism-based, Hepacivirus hominis; conditions: subtype 2a, Huh-7, 96 h
Hepatitis C virus [8] = assay: Antiviral activity against HCV genotype 3a expressing wild type NS5B infected in human HuH7 replicon cells assessed as inhibition of viral replication after 4 days by luciferase reporter gene based assay; format: functional, organism-based, Hepacivirus hominis; conditions: subtype 3a, Huh-7, 96 h
Hepatitis C virus [9] = assay: Antiviral activity against HCV genotype 3a expressing NS5B S282T mutant infected in human HuH7 replicon cells assessed as inhibition of viral replication after 4 days by luciferase reporter gene based assay; format: functional, organism-based, Hepacivirus hominis; conditions: subtype 3a, Huh-7, 96 h
Hepatitis C virus [10] = assay: Antiviral activity against HCV genotype 4a expressing wild type NS5B infected in human HuH7 replicon cells assessed as inhibition of viral replication after 4 days by luciferase reporter gene based assay; format: functional, organism-based, Hepacivirus hominis; conditions: subtype 4a, Huh-7, 96 h
Hepatitis C virus [11] = assay: Antiviral activity against HCV genotype 6a expressing wild type NS5B infected in human HuH7 replicon cells assessed as inhibition of viral replication after 4 days by luciferase reporter gene based assay; format: functional, organism-based, Hepacivirus hominis; conditions: subtype 6a, Huh-7, 96 h
[12] = Prodrug conversion in human primary hepatocytes assessed as nucleotide triphosphate level at 100 uM incubated for 4 hrs followed by compound wash-out for 20 hrs and measured following 4 hrs incubation period by LC-MS/MS analysis; format: ADME, cell-based, Hepatocyte
Outline: (§2)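 Cryopreserved primary human hepatocytes plated ~55,000 viable cells/well on collagen, medium changed after 4–6 h to Williams E maintenance medium with Geltrex 0.35 mg/mL, overnight at 37 °C; prodrug 100 µM for 4 h, then washed; second plate held a further 20 h drug-free; cells washed with ice-cold HBSS, triphosphate measured by LC-MS/MS at 4 or 24 h.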

[13] = Prodrug conversion in human primary hepatocytes assessed as nucleotide triphosphate level at 100 uM incubated for 4 hrs and followed by compound washout for 20 hrs and measured following 24 hrs incubation period by LC-MS/MS analysis; format: ADME, cell-based, Hepatocyte; outline: as §2
Hepatitis C virus [14] = assay: Antiviral activity against HCV genotype 1b Con1 over expressing CES1 infected in human HuH7 replicon cells assessed as inhibition of viral replication after 3 days by luciferase reporter gene assay; format: functional, organism-based, Hepacivirus hominis; conditions: subtype 1b Con1, Huh-7, 72 h
[15] = Aqueous solubility of compound in pH 7.4 phosphate buffer; format: physicochemical
[16] = Stability in dog plasma assessed as parent compound remaining after 4 hrs; format: ADME, cell-free, Canis lupus familiaris; conditions: read-out: Stability
Outline: (§3)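 Prodrug incubated 4 h at 37 °C in dog or human plasma; result given as percent parent remaining.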

[17] = Stability in human plasma assessed as parent compound remaining after 4 hrs; format: ADME, cell-free; conditions: read-out: Stability; outline: as §3
[18] = Unbound drug level in dog plasma; format: ADME, cell-free, Canis lupus familiaris
[19] = Unbound drug level in human plasma; format: ADME, cell-free
[20] = Intrinsic clearance in dog hepatocytes; format: ADME, cell-based, Canis lupus familiaris, Hepatocyte; conditions: read-out: CLH (converted)
[21] = Prodrug conversion in Beagle dog liver assessed as nucleotide triphosphate level at 5 mg/kg, po administered as single dose measured after 4 hrs by LC-MS/MS analysis; format: ADME, organism-based, Canis lupus familiaris; conditions: in vivo
[22] = Prodrug conversion in Beagle dog liver assessed as nucleotide triphosphate level at 5 mg/kg, po co-dosed with 5 mg/kg sofosbuvir measured after 4 hrs by LC-MS/MS analysis; format: ADME, organism-based, Canis lupus familiaris; conditions: in vivo
Outline: (§4)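 Beagle dogs (3 per time point) given single oral prodrug 5 mg/kg in EtOH:PEG-400:Phosal 53 MCT (10:30:60, w/w), cassette-dosed with sofosbuvir 5 mg/kg as internal standard; liver biopsies at 4 or 24 h, flash frozen, triphosphate measured by LC-MS/MS.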

[23] = Prodrug conversion in Beagle dog liver assessed as nucleotide triphosphate level at 5 mg/kg, po administered as single dose measured after 24 hrs by LC-MS/MS analysis; format: ADME, organism-based, Canis lupus familiaris; conditions: in vivo
[24] = Prodrug conversion in Beagle dog liver assessed as nucleotide triphosphate level at 5 mg/kg, po co-dosed with 5 mg/kg sofosbuvir measured after 24 hrs by LC-MS/MS analysis; format: ADME, organism-based, Canis lupus familiaris; conditions: in vivo; outline: as §4
[25] = Distribution coefficient, logD of compound by HT-LCMS analysis; format: physicochemical; conditions: octanol/water
[26] = Intrinsic clearance in human hepatocytes; format: ADME, cell-based, Hepatocyte; conditions: read-out: CLH (converted)
Hepatitis C virus [27] = assay: Potency index, ratio of sofosbuvir EC50 to compound EC50 for HCV genotype 1a H77 infected in human HuH7 replicon cells assessed as inhibition of viral replication after 3 days by luciferase reporter gene assay; format: functional, Hepacivirus hominis, subtype 1a H77, Huh-7
Outline: (§5)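 Stable subgenomic luciferase-reporter replicon Huh-7 lines, genotype 1a-H77 or 1b-Con1. Test compound and sofosbuvir comparator each run in DMEM with 5% FBS for 3 days. Cells lysed and luciferase activity read. EC50 obtained by nonlinear regression to a 4-parameter logistic equation. Index is sofosbuvir EC50 divided by compound EC50, both from this assay.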

Hepatitis C virus [28] = assay: Potency index, ratio of sofosbuvir EC50 to compound EC50 for HCV genotype 1b Con1 infected in human HuH7 replicon cells assessed as inhibition of viral replication after 3 days by luciferase reporter gene assay; format: functional, Hepacivirus hominis, subtype 1b Con1, Huh-7; outline: as §5

Row | Drug metabolism [21] | Drug metabolism [22] | Drug metabolism [23] | Drug metabolism [24] | logD [25] | Compound | EC50 (Hepatitis C virus [1]) | EC50 (Hepatitis C virus [2]) | CC50 [3] | Drug metabolism [12] | Drug metabolism [13] | EC50 (Hepatitis C virus [14]) | solubility [15] | remaining at 4 h [16] | remaining at 4 h [17] | fraction unbound [18] | other results
1 | – | – | – | – | – | CC(C)OC(=O)[C@H](C)N[P@](=O)(OC[C@H]1O[C@@H](n2ccc(=O)[nH]c2=O)[C@](C)(F)[C@@H]1O)Oc1ccccc1 [SOFOSBUVIR] | 155 to 168 nM | 188 to 230 nM | > 100000 nM | 97 µM | 122 µM | 53 nM | > 200 µM | 93% | 96% | 0.323 | EC50 (Hepatitis C virus [4]): 62 nM; EC50 (Hepatitis C virus [5]): 638 nM; EC50 (Hepatitis C virus [6]): 681 nM; EC50 (Hepatitis C virus [7]): 1000 nM; EC50 (Hepatitis C virus [8]): 75.1 nM; EC50 (Hepatitis C virus [9]): 330 nM; EC50 (Hepatitis C virus [10]): 78.5 nM; EC50 (Hepatitis C virus [11]): 86.7 nM; Fu [19]: 0.563; CLint scaled [20]: 40 mL/min/kg
2 | 0.713 µM | 4.2 µM | 0.244 µM | 3.43 µM | 3.3 | CC(C)OC(=O)C(C)(C)NP(=O)(OC[C@H]1O[C@@H](n2ccc(=O)[nH]c2=O)[C@](Cl)(Br)[C@@H]1O)Oc1ccccc1 (stereo partly specified) | 1090 nM | 1380 nM | – | 157 µM | 40 µM | 162 nM | > 200 µM | 100% | 100% | 0.13 | fraction unbound [19]: 0.193; CLint scaled [20]: 133 mL/min/kg
3 | 0.143 µM | 1.76 µM | 0.036 µM | 1.26 µM | 3.21 | CC(C)OC(=O)[C@H](C)N[P@@](=O)(OC[C@H]1O[C@@H](n2ccc(=O)[nH]c2=O)[C@](Cl)(Br)[C@@H]1O)Oc1ccccc1 | 412 nM | 515 nM | – | 102 µM | 24 µM | 218 nM | > 200 µM | – | – | – | –
4 | – | – | – | – | – | CC(C)OC(=O)[C@H](C)N[P@](=O)(OC[C@H]1O[C@@H](n2ccc(=O)[nH]c2=O)C(F)(F)[C@@H]1O)Oc1ccccc1 | 226 nM | 286 nM | 384 nM | – | – | – | – | – | – | – | –
5 | – | – | – | – | – | CC(C)OC(=O)[C@H](C)N[P@](=O)(OC[C@H]1O[C@@H](n2ccc(=O)[nH]c2=O)C(C)(C)C1O)Oc1ccccc1 (single isomer, unassigned) | 5630 nM | 4750 nM | 31600 nM | – | – | – | – | – | – | – | –
6 | – | – | – | – | – | CC(C)OC(=O)[C@H](C)N[P@](=O)(OC[C@H]1O[C@@H](n2ccc(=O)[nH]c2=O)[C@@](Cl)(Br)[C@@H]1O)Oc1ccccc1 | 200 nM | 258 nM | > 100000 nM | – | – | – | – | – | – | – | –
7 | – | – | – | – | – | CC(C)OC(=O)[C@H](C)N[P@](=O)(OC[C@H]1O[C@@H](n2ccc(=O)[nH]c2=O)[C@@](C)(F)[C@@H]1O)Oc1ccccc1 | > 10000 nM | > 10000 nM | > 32000 nM | – | – | – | – | – | – | – | –

Row | Compound | Drug metabolism [21] | Drug metabolism [22] | Drug metabolism [23] | Drug metabolism [24] | logD [25] | EC50 (Hepatitis C virus [1]) | EC50 (Hepatitis C virus [2]) | CC50 [3] | Drug metabolism [12] | Drug metabolism [13] | EC50 (Hepatitis C virus [14]) | solubility [15] | remaining at 4 h [16] | remaining at 4 h [17] | fraction unbound [18] | other results
8 | CC(C)OC(=O)[C@H](C)N[P@](=O)(OC[C@H]1O[C@@H](n2ccc(=O)[nH]c2=O)[C@@](F)(Br)[C@@H]1O)Oc1ccccc1 | 11.5 µM | 7.39 µM | 6.61 µM | 8.87 µM | 3.07 | 56 nM | 87 to 95 nM | > 100000 nM | 192 µM | 91 µM | 56 nM | > 200 µM | 86% | 100% | 0.367 | EC50 (Hepatitis C virus [4]): 15.2 nM; EC50 (Hepatitis C virus [5]): 134 nM; EC50 (Hepatitis C virus [6]): 189 nM; EC50 (Hepatitis C virus [7]): 308 nM; EC50 (Hepatitis C virus [8]): 12.7 nM; EC50 (Hepatitis C virus [9]): 75.3 nM; EC50 (Hepatitis C virus [10]): 25.7 nM; EC50 (Hepatitis C virus [11]): 14.5 nM; fraction unbound [19]: 0.43; CLint scaled [26]: 257 mL/min/kg; Ratio EC50 (Hepatitis C virus [27]): 2 - 3; Ratio EC50 (Hepatitis C virus [28]): 2 - 3
